Reference: ChEMBL document CHEMBL3739279, “Fluorinated betulinic acid derivatives and evaluation of their anti-HIV activity” (Bioorg Med Chem Lett, 2016)

How the values were obtained:
[1] = tested on: Human immunodeficiency virus 1; assay: Antiviral activity against HIV-1 NL4-3 infected in MT4 cells assessed inhibition of viral replication measured on day 4 postinfection by ELISA; format: functional, organism-based; settings: Human immunodeficiency virus 1, NL4-3, MT4, 96 h
How it was run: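 MT4 cells infected with HIV-1 NL4-3 at MOI 0.001 in presence of graded compound concentrations; fresh compound-containing medium added 48 h post-infection to sustain growth. Viral replication read on day 4 by p24 ELISA; EC50 = concentration giving 50% inhibition of replication.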

[2] = Cytotoxicity against human MT4 cells by cell-titer Glo assay; format: cell-based
How it was run: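 MT4 cells cultured in parallel with antiviral cultures; viability read by luminescent ATP quantitation (CellTiter-Glo). CC50 = concentration reducing viability by 50%.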

EC50 [1] [µM]	SMILES	CC50 [2] [µM]
0.097	C=C(CC(F)(F)F)[C@@H]1CC[C@]2(C(=O)O)CC[C@]3(C)[C@H](CC[C@@H]4[C@@]5(C)CC[C@H](OC(=O)CC(C)(C)C(=O)O)C(C)(C)[C@@H]5CC[C@]43C)[C@@H]12	> 6
0.31	C=C(C)[C@@H]1CC[C@]2(C(=O)OCC3CCC(F)(F)CC3)CC[C@]3(C)[C@H](CC[C@@H]4[C@@]5(C)CC[C@H](OC(=O)CC(C)(C)C(=O)O)C(C)(C)[C@@H]5CC[C@]43C)[C@@H]12	> 6
3	C=C(C)[C@@H]1CC[C@]2(C(=O)OCCc3cccc(C(F)(F)F)c3)CC[C@]3(C)[C@H](CC[C@@H]4[C@@]5(C)CC[C@H](OC(=O)CC(C)(C)C(=O)O)C(C)(C)[C@@H]5CC[C@]43C)[C@@H]12	> 5
> 17	C=C(C)[C@@H]1CC[C@]2(C(=O)O)CC[C@]3(C)[C@H](CC[C@@H]4[C@@]5(C)C[C@@H](F)[C@H](OC(=O)CC(C)(C)C(=O)O)C(C)(C)[C@@H]5CC[C@]43C)[C@@H]12	> 17
> 6	C=C(C)[C@@H]1CC[C@]2(C(=O)O)CC[C@]3(C)[C@H](CC[C@@H]4[C@@]5(C)CC[C@H](OC(=O)C(F)(F)C(F)(F)C(F)(F)C(=O)O)C(C)(C)[C@@H]5CC[C@]43C)[C@@H]12	> 6
1.1	C=C(C)[C@@H]1CC[C@]2(C(=O)OCCC3CC3)CC[C@]3(C)[C@H](CC[C@@H]4[C@@]5(C)C[C@@H](F)[C@H](OC(=O)CC(C)(C)C(=O)O)C(C)(C)[C@@H]5CC[C@]43C)[C@@H]12	> 6
> 6	C=C(C)[C@@H]1CC[C@]2(C(=O)OC)CC[C@]3(C)[C@H](CC[C@@H]4[C@@]5(C)C[C@@H](C(F)(F)F)[C@H](OC(=O)CC(C)(C)C(=O)O)C(C)(C)[C@@H]5CC[C@]43C)[C@@H]12	> 6
> 16	C=C(C)[C@@H]1CC[C@]2(C(=O)OC)CC[C@]3(C)[C@H](CC[C@@H]4[C@@]5(C)C[C@@H](F)[C@H](OC(=O)CC(C)(C)C(=O)O)C(C)(C)[C@@H]5CC[C@]43C)[C@@H]12	> 16
> 6	C=C(C)[C@@H]1CC[C@]2(C(=O)O)CC[C@]3(C)[C@H](CC[C@@H]4[C@@]5(C)CC[C@H](OC(=O)C(F)(F)C(F)(F)C(=O)O)C(C)(C)[C@@H]5CC[C@]43C)[C@@H]12	> 6
0.075	C=C(C)[C@@H]1CC[C@]2(C(=O)O)CC[C@]3(C)[C@H](CC[C@@H]4[C@@]5(C)CC[C@H](OC(=O)CC(C)(C)C(=O)O)C(C)(C)[C@@H]5CC[C@]43C)[C@@H]12 [BEVIRIMAT]	> 17
